Measurements: ChEMBL document CHEMBL1144178, “Synthesis and biological evaluation of 2-(3',4',5'-trimethoxybenzoyl)-3-N,N-dimethylamino benzo[b]furan derivatives as inhibitors of tubulin polymerization” (Bioorg Med Chem, 2008)

Assays:
[1] = Inhibition of bovine brain tubulin polymerization for 20 mins by turbidimetry; design: species or system Bos taurus
Method in brief: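 Purified bovine brain tubulin (10 μM) preincubated with varying compound concentrations in glutamate buffer at 30 °C, cooled to 0 °C, GTP added, then warmed to 30 °C in a recording spectrophotometer.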

Bos taurus = species on record: Bos taurus; assay: Displacement of [3H]colchicine from bovine brain tubulin at 1 uM
Method in brief: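 Purified bovine brain tubulin (1 μM) was incubated with 5 μM [3H]colchicine and 1 μM test compound. The read-out is percent inhibition of radiolabelled colchicine binding.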

K562 [2] = assay: Cell cycle arrest in human K-562 cells assessed as accumulation at sub G0/G1 phase at 400 nM after 24 hrs by flow cytometry; format: functional
K562 [3] = assay: Cell cycle arrest in human K-562 cells assessed as accumulation at G2/M phase at 400 nM after 24 hrs by flow cytometry; format: functional
L1210 = assay: Antiproliferative activity against mouse L1210 cells after 2 days; format: functional, cell-based; details: L1210, 48 h
Method in brief: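 Cells were seeded at 300,000–500,000 cells/mL and mixed 1:1 with compound dilutions. They were incubated at 37 °C for two days and counted with a Coulter counter. IC50 is the concentration that inhibits proliferation by 50%, given as mean ± SE from dose–response curves of at least three independent experiments.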

K562 [4] = assay: Cell cycle arrest in human K-562 cells assessed as accumulation at S phase at 400 nM after 24 hrs by flow cytometry; format: functional
K562 [5] = assay: Cell cycle arrest in human K-562 cells assessed as accumulation at G0/G1 phase at 400 nM after 24 hrs by flow cytometry; format: functional
K562 [6] = assay: Cytotoxicity against human K-562 after 24 hrs; format: functional, cell-based; details: K562, 24 h
FM3A = assay: Antiproliferative activity against mouse FM3A cells after 2 days; format: functional, cell-based; details: 48 h
K562 [7] = assay: Cell cycle arrest in human K-562 cells assessed as accumulation at S phase at 85 nM after 24 hrs by flow cytometry; format: functional
K562 [8] = assay: Cell cycle arrest in human K-562 cells assessed as accumulation at G2/M phase at 85 nM after 24 hrs by flow cytometry; format: functional
K562 [9] = assay: Cell cycle arrest in human K-562 cells assessed as accumulation at sub G0/G1 phase at 85 nM after 24 hrs by flow cytometry; format: functional
K562 [10] = assay: Cell cycle arrest in human K-562 cells assessed as accumulation at G0/G1 phase at 85 nM after 24 hrs by flow cytometry; format: functional
K562 [11] = assay: Cell cycle arrest in human K-562 cells assessed as accumulation at sub G0/G1 phase at 68 nM after 24 hrs by flow cytometry; format: functional
K562 [12] = assay: Cell cycle arrest in human K-562 cells assessed as accumulation at G2/M phase at 68 nM after 24 hrs by flow cytometry; format: functional
K562 [13] = assay: Cell cycle arrest in human K-562 cells assessed as accumulation at G0/G1 phase at 68 nM after 24 hrs by flow cytometry; format: functional
K562 [14] = assay: Cell cycle arrest in human K-562 cells assessed as accumulation at S phase at 68 nM after 24 hrs by flow cytometry; format: functional
K562 [15] = assay: Cell cycle arrest in human K-562 cells assessed as accumulation at G0/G1 phase at 120 nM after 24 hrs by flow cytometry; format: functional
K562 [16] = assay: Cell cycle arrest in human K-562 cells assessed as accumulation at S phase at 120 nM after 24 hrs by flow cytometry; format: functional
K562 [17] = assay: Cell cycle arrest in human K-562 cells assessed as accumulation at G2/M phase at 120 nM after 24 hrs by flow cytometry; format: functional
K562 [18] = assay: Cell cycle arrest in human K-562 cells assessed as accumulation at sub G0/G1 phase at 120 nM after 24 hrs by flow cytometry; format: functional
[19] = Antiproliferative activity against human Molt4/C8 cells after 3 days; details: MOLT-4, 72 h
K562 [20] = assay: Cell cycle arrest in human K-562 cells assessed as accumulation at G2/M phase at 115 nM after 24 hrs by flow cytometry; format: functional
Method in brief: (§1)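 K562 cells exposed 24 h to compound, then washed once in ice-cold PBS. Resuspended at 1 × 10⁶ per mL in hypotonic propidium iodide 50 μg/mL with 0.1% sodium citrate and 0.03% (v/v) nonidet P-40, 30 min. Fluorescence read by flow cytometry as a single-parameter histogram. Sub-G0-G1, G0-G1, S and G2-M fractions compared with untreated control.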

K562 [21] = assay: Cell cycle arrest in human K-562 cells assessed as accumulation at S phase at 115 nM after 24 hrs by flow cytometry; format: functional; method in brief: as §1
K562 [22] = assay: Cell cycle arrest in human K-562 cells assessed as accumulation at G0/G1 phase at 115 nM after 24 hrs by flow cytometry; format: functional; method in brief: as §1
K562 [23] = assay: Cell cycle arrest in human K-562 cells assessed as accumulation at sub G0/G1 phase at 115 nM after 24 hrs by flow cytometry; format: functional; method in brief: as §1
K562 [24] = assay: Cell cycle arrest in human K-562 cells assessed as accumulation at sub G0/G1 phase at 212 nM after 24 hrs by flow cytometry; format: functional; method in brief: as §1
K562 [25] = assay: Cell cycle arrest in human K-562 cells assessed as accumulation at G0/G1 phase at 212 nM after 24 hrs by flow cytometry; format: functional; method in brief: as §1
K562 [26] = assay: Cell cycle arrest in human K-562 cells assessed as accumulation at G2/M phase at 212 nM after 24 hrs by flow cytometry; format: functional; method in brief: as §1
K562 [27] = assay: Cell cycle arrest in human K-562 cells assessed as accumulation at S phase at 212 nM after 24 hrs by flow cytometry; format: functional; method in brief: as §1

Compound	IC50 [1]	Activity (Bos taurus)	IC50 (L1210)	IC50 (FM3A)	other results
COc1ccc2c(N)c(C(=O)c3cc(OC)c(OC)c(OC)c3)[nH]c2c1	> 40 µM	–	–	–	–
COc1ccc2c(NC(=O)CCl)c(C(=O)c3cc(OC)c(OC)c(OC)c3)oc2c1	2 µM	47%	1.1 µM	1.1 µM	Activity (K562 [2]): 13%; Activity (K562 [3]): 33%; Activity (K562 [4]): 44%; Activity (K562 [5]): 23%; IC50 (K562 [6]): 0.4 µM
COc1ccc2c(NC(C)=O)c(C(=O)c3cc(OC)c(OC)c(OC)c3)oc2c1	1.6 µM	51%	0.094 µM	0.1 µM	Activity (K562 [7]): 36%; Activity (K562 [8]): 37%; Activity (K562 [9]): 12%; Activity (K562 [10]): 27%; IC50 (K562 [6]): 0.085 µM
COc1cc(C(=O)c2oc3ccccc3c2N(C)C)cc(OC)c1OC	–	–	> 10 µM	8.8 µM	–
COc1ccc2c(N)c(C(=O)c3cc(OC)c(OC)c(OC)c3)sc2c1	1.3 µM	60%	0.039 µM	0.046 µM	–
COc1ccc2oc(C(=O)c3cc(OC)c(OC)c(OC)c3)c(N)c2c1	–	–	> 10 µM	> 10 µM	–
COc1cc(C(=O)c2oc3c(OC)cccc3c2N)cc(OC)c1OC	–	–	> 10 µM	> 10 µM	–
COc1cc(C(=O)c2oc3ccccc3c2N)cc(OC)c1OC	–	–	> 10 µM	> 10 µM	–
COc1ccc2c(N(C)C)c(C(=O)c3cc(OC)c(OC)c(OC)c3)oc2c1	0.9 µM	76%	0.065 µM	0.059 µM	Activity (K562 [11]): 13%; Activity (K562 [12]): 30%; Activity (K562 [13]): 38%; Activity (K562 [14]): 32%
COc1cc(C(=O)c2oc3cccc(OC)c3c2N)cc(OC)c1OC	–	–	7.5 µM	7.9 µM	–
COc1ccc2c(N)c(C(=O)c3cc(OC)c(OC)c(OC)c3)oc2c1	1.1 µM	73%	0.43 µM	0.28 µM	Activity (K562 [15]): 11%; Activity (K562 [16]): 45%; Activity (K562 [17]): 44%; IC50 (K562 [6]): 0.12 µM; Activity (K562 [18]): 15%
COc1cc(C(=O)c2oc3cccc(OC)c3c2N(C)C)cc(OC)c1OC	–	–	> 10 µM	> 10 µM	IC50 [19]: > 10 µM
COc1ccc2c(NC(=O)CI)c(C(=O)c3cc(OC)c(OC)c(OC)c3)oc2c1	1.8 µM	54%	0.17 µM	0.26 µM	Activity (K562 [20]): 21%; Activity (K562 [21]): 56%; Activity (K562 [22]): 23%; Activity (K562 [23]): 33%
COc1ccc2c(N)c(C(=O)c3cc(OC)c(OC)c(OC)c3)n(C)c2c1	4.6 µM	–	–	–	–
COc1ccc2c(NC(=O)CBr)c(C(=O)c3cc(OC)c(OC)c(OC)c3)oc2c1	2.3 µM	–	0.48 µM	0.56 µM	Activity (K562 [24]): 15%; Activity (K562 [25]): 6%; Activity (K562 [26]): 67%; Activity (K562 [27]): 27%
COc1ccc2oc(C(=O)c3cc(OC)c(OC)c(OC)c3)c(N(C)C)c2c1	–	–	1.4 µM	1.2 µM	–
COc1cc(C(=O)c2oc3c(OC)cccc3c2N(C)C)cc(OC)c1OC	–	–	1.1 µM	1.2 µM	–
